Assay [1] deals with A549. The experiment in a line: Antiproliferative activity against human A549 cells after 48 hrs by MTT assay. The format is functional, cell-based. The following applies: A549, 48 h. An outline of the steps:
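A549 seeded at 5-7 × 10³ cells per well and incubated overnight at 37 °C, 5% CO₂. Medium then replaced with fresh medium holding graded compound concentrations or equal DMSO, 48 h. MTT (5 mg mL^-1 solution) added for 4 h, formazan dissolved in DMSO, absorbance read at 490 nm; IC₅₀ derived.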

In assay [2] the target is Epidermal growth factor receptor (Homo sapiens) (UniProt P00533). Nature of the assay: Inhibition of EGFR (unknown origin) at 1 uM after 15 mins by luminescence assay relative to control. The method, boiled down: (§1)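 Contract HTRF-format assay: enzyme, substrate, ATP and compound mixed in 50 mM HEPES/NaOH pH 7.0, 0.02% NaN₃, 0.01% BSA, 0.1 mM orthovanadate, 5 mM MgCl₂, 1 mM DTT. Incubated 15 min at room temperature with compound in 2.5% DMSO. Streptavidin-XL665 and TK antibody europium cryptate added in KF/EDTA buffer; signal read on EnVision; % inhibition computed.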
Chain of Epidermal growth factor receptor (Homo sapiens) (P00533 whole entry): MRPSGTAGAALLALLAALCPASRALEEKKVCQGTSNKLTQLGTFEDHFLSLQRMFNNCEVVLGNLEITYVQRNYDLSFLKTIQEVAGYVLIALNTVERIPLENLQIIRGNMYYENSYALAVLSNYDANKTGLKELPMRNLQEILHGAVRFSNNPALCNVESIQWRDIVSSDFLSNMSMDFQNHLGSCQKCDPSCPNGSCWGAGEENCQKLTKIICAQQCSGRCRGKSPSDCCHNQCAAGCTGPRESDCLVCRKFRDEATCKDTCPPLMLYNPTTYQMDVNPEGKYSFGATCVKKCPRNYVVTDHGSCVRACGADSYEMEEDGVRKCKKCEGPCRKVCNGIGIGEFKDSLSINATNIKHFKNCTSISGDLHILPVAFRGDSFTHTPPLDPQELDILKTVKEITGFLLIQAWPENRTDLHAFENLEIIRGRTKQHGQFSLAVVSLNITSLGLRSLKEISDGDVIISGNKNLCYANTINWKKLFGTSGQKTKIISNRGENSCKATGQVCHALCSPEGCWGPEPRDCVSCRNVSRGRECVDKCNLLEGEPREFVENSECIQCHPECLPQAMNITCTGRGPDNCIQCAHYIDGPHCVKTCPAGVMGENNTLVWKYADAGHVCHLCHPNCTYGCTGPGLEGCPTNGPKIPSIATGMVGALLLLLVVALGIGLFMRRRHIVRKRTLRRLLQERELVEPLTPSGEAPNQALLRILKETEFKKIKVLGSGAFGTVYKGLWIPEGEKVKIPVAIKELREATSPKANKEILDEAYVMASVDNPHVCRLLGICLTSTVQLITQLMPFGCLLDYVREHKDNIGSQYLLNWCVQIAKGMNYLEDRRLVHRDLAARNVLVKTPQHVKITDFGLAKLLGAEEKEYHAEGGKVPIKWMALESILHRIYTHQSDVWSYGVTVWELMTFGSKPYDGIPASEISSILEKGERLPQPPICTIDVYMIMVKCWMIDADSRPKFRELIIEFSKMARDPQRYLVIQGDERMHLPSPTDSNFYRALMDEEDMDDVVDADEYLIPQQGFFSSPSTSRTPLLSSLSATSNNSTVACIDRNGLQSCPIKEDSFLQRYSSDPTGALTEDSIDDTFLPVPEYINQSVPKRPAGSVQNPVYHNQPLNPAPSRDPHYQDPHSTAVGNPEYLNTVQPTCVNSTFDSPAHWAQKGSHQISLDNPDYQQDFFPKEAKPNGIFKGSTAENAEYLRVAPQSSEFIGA

Assay [3] has the same target. Nature of the assay: Inhibition of EGFR (unknown origin) at 10 uM after 15 mins by luminescence assay relative to control. An outline of the steps: as §1
Assay [4] relates to K562. Nature of the assay: Antiproliferative activity against human K562 cells after 48 hrs by MTT assay. It is filed as functional, cell-based. The following applies: K562, 48 h. The method, boiled down: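 K562 at 7×10⁵ cells mL^-1 seeded and held 12 h at 37 °C, 5% CO₂. Compound added in triplicate per concentration for 48 h. MTT (5 mg mL^-1 solution) added for 4 h at 37 °C, formazan dissolved in DMSO, absorbance read at 490 nm; IC₅₀ derived.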

Assay [5] concerns K562. Nature of the assay: Induction of apoptosis in human K562 cells assessed as necrotic cells at 0.1 uM after 48 hrs by Annexin V-FITC/propidium iodide based flow cytometric analysis (reference value: 0.22%). It is filed as functional.
Assay [6] deals with Calf thymus DNA. Nature of the assay: Binding affinity to calf thymus DNA by fluorescence titration method. The format is nucleic-acid assay. The conditions noted are these: Bos taurus.
Assay [7] relates to A549. Nature of the assay: Antiinvasive activity in human A549 cells at 1 uM preincubated for 6 hrs followed by cell seeding on the inserts to reach confluence for 12 hrs measured after 24 hrs by trypan blue staining-based bright-field light microscopic analysis relative to control. The format is functional. The method, boiled down: (§2)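 A549 cells pretreated with compound for 6 h, seeded on fibronectin-coated 8 µm pore invasion inserts to reach confluence over 12 h, then cultured another 24 h with drug. Cells fixed in 4% formaldehyde, non-invading cells swabbed off, invaders stained with 0.08% trypan blue for 15 min. Five random bright-field views counted; mean ± SEM of five experiments versus control.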

The test system of assay [8] is A549. Nature of the assay: Downregulation of EGFR protein expression in human A549 cells by measuring EGFR level up to 2.5 uM after 48 hrs by Western blot analysis (reference value: 48.02%). It is filed as functional. An outline of the steps:
(§3)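 Cells exposed to 0, 0.1, 0.5 and 2.5 µM for 48 h, then lysed and protein quantified. Equal protein loads run on 10% SDS-PAGE, transferred to PVDF and probed for EGFR, p-EGFR, Src and p-Src with HRP secondaries and luminescence detection. Band density expressed as percentage of β-actin.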

Assay [9] deals with Epidermal growth factor receptor (Homo sapiens) (UniProt P00533). The experiment in a line: Inhibition of EGFR phosphorylation in human A549 cells by measuring EGFR phosphorylated protein level up to 2.5 uM after 48 hrs by Western blot analysis (reference value: 50.21%). The format is cell-based. The arrangement: scale not given: the % may be the effect or the level left. The method, boiled down:
as §3

Assay [10] deals with K562. Nature of the assay: Induction of apoptosis in human K562 cells assessed as late apoptotic cells at 1 uM after 48 hrs by Annexin V-FITC/propidium iodide based flow cytometric analysis (reference value: 2.49%). The format is functional.
Assay [11] concerns K562. The experiment in a line: Induction of apoptosis in human K562 cells assessed as early apoptotic cells at 0.01 uM after 48 hrs by Annexin V-FITC/propidium iodide based flow cytometric analysis (reference value: 4.68%). The format is functional.
The target in assay [12] is Epidermal growth factor receptor (Homo sapiens) (UniProt P00533). Nature of the assay: Inhibition of EGFR phosphorylation in human A549 cells after 48 hrs by Western blot analysis. The format is cell-based. An outline of the steps:
as §3

Assay [13] concerns K562. Nature of the assay: Induction of apoptosis in human K562 cells assessed as early apoptotic cells at 0.1 uM after 48 hrs by Annexin V-FITC/propidium iodide based flow cytometric analysis (reference value: 4.68%). It is filed as functional.
The test system of assay [14] is K562. Nature of the assay: Induction of apoptosis in human K562 cells assessed as early apoptotic cells at 1 uM after 48 hrs by Annexin V-FITC/propidium iodide based flow cytometric analysis (reference value: 4.68%). The format is functional.
In assay [15] the test system is A549. Nature of the assay: Downregulation of SRC protein expression in human A549 cells after 48 hrs by Western blot analysis. The format is functional, cell-based. The method, boiled down: as §3
Assay [16] concerns A549. Nature of the assay: Downregulation of EGFR protein expression in human A549 cells after 48 hrs by Western blot analysis. The format is functional, cell-based. An outline of the steps: as §3
The subject of assay [17] is K562. Nature of the assay: Induction of apoptosis in human K562 cells after 48 hrs by Annexin V-FITC/propidium iodide based flow cytometric analysis. It is filed as functional, cell-based.
In assay [18] the test system is K562. The experiment in a line: Induction of apoptosis in human K562 cells assessed as necrotic cells at 0.01 uM after 48 hrs by Annexin V-FITC/propidium iodide based flow cytometric analysis (reference value: 0.22%). It is filed as functional.
Assay [19] has as its system Calf thymus DNA. Nature of the assay: Binding affinity to calf thymus DNA by UV-visible absorption spectral analysis. It is filed as nucleic-acid assay. The conditions noted are these: Bos taurus.
For assay [20], the system named is K562. The experiment in a line: Induction of apoptosis in human K562 cells assessed as late apoptotic cells at 0.1 uM after 48 hrs by Annexin V-FITC/propidium iodide based flow cytometric analysis (reference value: 2.49%). It is filed as functional.
Assay [21] addresses Proto-oncogene tyrosine-protein kinase Src (Homo sapiens) (UniProt P12931). The experiment in a line: Inhibition of SRC (unknown origin) at 1 uM after 15 mins by luminescence assay relative to control. The method, boiled down: as §1
Assay [22] has as its system K562. The experiment in a line: Induction of apoptosis in human K562 cells assessed as late apoptotic cells at 0.01 uM after 48 hrs by Annexin V-FITC/propidium iodide based flow cytometric analysis (reference value: 2.49%). The format is functional.
In assay [23] the test system is K562. The experiment in a line: Induction of apoptosis in human K562 cells assessed as necrotic cells at 1 uM after 48 hrs by Annexin V-FITC/propidium iodide based flow cytometric analysis (reference value: 0.22%). The format is functional.
The subject of assay [24] is A549. Nature of the assay: Antiinvasive activity in human A549 cells at 0.1 uM preincubated for 6 hrs followed by cell seeding on the inserts to reach confluence for 12 hrs measured after 24 hrs by trypan blue staining-based bright-field light microscopic analysis relative to control. The format is functional. An outline of the steps:
as §2

The target of assay [25] is Proto-oncogene tyrosine-protein kinase Src (Homo sapiens) (UniProt P12931). The experiment in a line: Inhibition of SRC phosphorylation in human A549 cells after 48 hrs by Western blot analysis. It is filed as cell-based. The method, boiled down:
as §3

Chain of Proto-oncogene tyrosine-protein kinase Src (Homo sapiens) (P12931 2-536 limits assumed): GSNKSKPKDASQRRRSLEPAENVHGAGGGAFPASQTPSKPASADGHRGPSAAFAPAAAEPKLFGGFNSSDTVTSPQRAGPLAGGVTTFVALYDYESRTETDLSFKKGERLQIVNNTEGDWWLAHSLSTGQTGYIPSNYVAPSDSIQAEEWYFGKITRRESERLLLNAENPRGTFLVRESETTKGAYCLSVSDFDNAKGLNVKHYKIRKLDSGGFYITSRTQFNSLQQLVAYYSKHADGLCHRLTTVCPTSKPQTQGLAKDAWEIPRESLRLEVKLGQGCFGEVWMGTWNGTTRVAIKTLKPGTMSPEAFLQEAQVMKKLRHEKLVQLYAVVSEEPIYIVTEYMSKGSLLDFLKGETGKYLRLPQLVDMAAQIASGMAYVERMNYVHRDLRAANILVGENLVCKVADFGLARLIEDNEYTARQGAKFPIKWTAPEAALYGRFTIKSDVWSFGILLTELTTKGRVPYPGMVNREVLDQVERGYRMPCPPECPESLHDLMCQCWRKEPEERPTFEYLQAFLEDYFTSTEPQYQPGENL

With `O=C(Nc1ccc(Nc2ncnc3c2Cc2ccccc2N3)cc1)c1cccc(C(F)(F)F)c1`, the figures for the 50% inhibitory concentration (IC50) in the assay on A549 [1] and in the assay with K562 [4] were 12.2 µM and 1.32 µM, respectively. Also, the inhibition worked out at 52.4% in [2] and 95.4% in assay [3].
With `O=C(Nc1ccccc1)Nc1ccc(Nc2ncnc3c2Cc2ccccc2N3)cc1`, the IC50 in the assay with A549 [1] is 18 µM; in the assay on K562 [4] it was 5.08 µM. This compound yielded an inhibition in assay [3] of 32%.
In the case of `O=C(Nc1ccc(Nc2ncnc3c2Cc2ccccc2N3)cc1)c1cccc(F)c1`, the Activity is 1.06% in the assay with K562 [5]; 3.03% with A549 [8]; 3.11% in assay [9]; 45.15% with K562 [10]; 11.14% with K562 [11]; 18.82% in the assay on K562 [13]. The Activity with K562 [14] is 4.19%; with A549 [15], “Dose-dependent effect”; with A549 [16], “Dose-dependent effect”; in the assay with K562 [17], “Dose-dependent effect”; in the assay on K562 [18], 0.17%; with K562 [20], 27.11%. The Activity in the assay on K562 [22] was 3.06%; in the assay with K562 [23], 0.77%. Moreover, in the assay on Calf thymus DNA [6], the K turned out to be 973 M⁻¹. Further, the IC50 in the assay on A549 [1] was found to be 0.253 µM; in the assay with K562 [4] it was 0.22 µM. Moreover, in the assay with A549 [7], the inhibition at 1 µM stood at 82.8%. In addition, the inhibition result in assay [12] was “Dose-dependent effect”; in assay [3], 33.1 to 33.5%; in [21], 72.1%; in assay [25], “Dose-dependent effect”. This compound also had a Kb in the assay on Calf thymus DNA [19] of 4.16 ×10³ /M. This compound also registered an inhibition at 0.1 µM in the assay on A549 [24] of 52.5%.
On to `O=C(Nc1ccc(Nc2ncnc3c2Cc2ccccc2N3)cc1)c1cccc(Cl)c1`, for which the IC50 was found to be 20.7 µM in the assay on A549 [1] and 0.41 µM with K562 [4]. The inhibition in assay [3] amounted to 30.9%.
`O=C(Nc1ccc(Nc2ncnc3c2Cc2ccccc2N3)cc1)Nc1cccc(C(F)(F)F)c1`: the 50% inhibitory concentration (IC50) in the assay with A549 [1] is 9.26 µM; with K562 [4], 3.35 µM. The compound also yielded an inhibition in assay [3] of 35.4%.
As to `O=C(Nc1cccc(Nc2ncnc3c2Cc2ccccc2N3)c1)c1cccc(Cl)c1`, the IC50 in the assay on A549 [1] was determined as 12.3 µM; in the assay with K562 [4], 1.21 µM. The compound also displayed an inhibition in [3] of 30.2%.
For `O=C(Nc1ccc(Nc2ncnc3c2Cc2ccccc2N3)cc1)Nc1cccc(Cl)c1`, the IC50 with A549 [1] came to 17.9 µM; with K562 [4] it was 3.08 µM. For the same compound, in assay [3], the inhibition turned out to be 42.1%.
On to `COc1ccc2c(Nc3ccc(NC(=O)Nc4ccccc4)cc3)c3ccccc3nc2c1`, for which 9.03 µM corresponded to half-maximal inhibition with A549 [1] (IC50). In assay [3], the inhibition was 21.4%.
Take `COc1cccc(C(=O)Nc2cccc(Nc3ncnc4c3Cc3ccccc3N4)c2)c1`: the values for the IC50 with A549 [1] and in the assay with K562 [4] were 13.5 µM and 3.08 µM, respectively. The compound also had an inhibition in assay [3] of 31.9%.
Regarding `Cc1cccc(C(=O)Nc2cccc(Nc3ncnc4c3Cc3ccccc3N4)c2)c1`, the IC50 in the assay on A549 [1] was greater than 25 µM; in the assay with K562 [4] it was 4.9 µM. In assay [3], the inhibition amounted to 53%.
Regarding `COc1cccc(C(=O)Nc2ccc(Nc3ncnc4c3Cc3ccccc3N4)cc2)c1`, the IC50 with A549 [1] was 14.1 µM; with K562 [4], 2.16 µM. Also, the inhibition in assay [3] came out at 35.4%.
The matching figures for `O=C(Nc1cccc(Nc2ncnc3c2Cc2ccccc2N3)c1)c1cccc(F)c1`: 9.05 µM, 0.72 µM and 24.5%.
The like results for `O=C(Nc1ccc(Nc2ncnc3c2Cc2ccccc2N3)cc1)Nc1cccc(F)c1` were, in that order, 6.82 µM, 3.14 µM and 55.4%.
With `O=C(Nc1cccc(Nc2ncnc3c2Cc2ccccc2N3)c1)c1cccc(C(F)(F)F)c1`, the IC50 with A549 [1] was 9.58 µM; with K562 [4], 1.89 µM. Also, the inhibition in assay [3] was found to be 16.3%.
The matching figures for `O=C(Nc1ccc(Nc2ncnc3c2Cc2ccccc2N3)cc1)c1ccccc1`: 14.3 µM, 2.52 µM and 12.6%.
`Cc1ccc(NC(=O)c2ccc(CN3CCN(C)CC3)cc2)cc1Nc1nccc(-c2cccnc2)n1` [IMATINIB] yielded an IC50 with A549 [1] of 4.56 µM.
On to `O=C(Nc1cccc(Nc2ncnc3c2Cc2ccccc2N3)c1)c1ccccc1`, for which the IC50 in the assay with A549 [1] was found to be 18.3 µM; with K562 [4] it was 3.11 µM. In [3], this compound had an inhibition of 30.7%.
The matching figures for `Cc1cccc(NC(=O)Nc2ccc(Nc3ncnc4c3Cc3ccccc3N4)cc2)c1`: greater than 25 µM, 6.97 µM and 65.4%.
The like results for `Cc1cccc(C(=O)Nc2ccc(Nc3ncnc4c3Cc3ccccc3N4)cc2)c1` were, in that order, 24.8 µM, 3.62 µM and 51.1%.
The matching figures for `COc1cccc(NC(=O)Nc2ccc(Nc3ncnc4c3Cc3ccccc3N4)cc2)c1`: 13.4 µM, 3.62 µM and 24.9%.
